According to ChEMBL document CHEMBL3860021, “Screening and Design of Inhibitor Scaffolds for the Antibiotic Resistance Oxacillinase-48 (OXA-48) through Surface Plasmon Resonance Screening” (J Med Chem, 2016):
Blank lines part the entries; values can stand above or below the molecule they belong to. Active and inactive are the calls of the source. The calls are words filed in the database; no cut-off is given here.

Legend:
Beta-lactamase OXA-48 [1] = target: T1, Beta-lactamase OXA-48 (Klebsiella pneumoniae, UniProt Q6XEC0); assay: Inhibition of native signal containing Klebsiella pneumoniae OXA-48 using nitrocefin substrate pre-incubated for 5 mins before substrate addition
Beta-lactamase OXA-48 [2] = target: T1, Beta-lactamase OXA-48; assay: Binding affinity to native signal deficient and TEV cleavage site containing His-tagged Klebsiella pneumoniae OXA-48 expressed in Escherichia coli assessed as dissociation constant by SPR assay
[3] = Inhibition of beta-lactamase VIM-2 (unknown origin)
[4] = target: Beta-lactamase OXA-48 (Klebsiella pneumoniae) (UniProt Q6XEC0); assay: Binding affinity to native signal deficient and TEV cleavage site containing His-tagged Klebsiella pneumoniae OXA-48 expressed in Escherichia coli assessed as association rate constant by SPR assay
Summary of the method: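 SPR with tOXA-48 amine-coupled to a CM5 chip (~5000 RU, immobilised from 10 mM MES pH 5.5). Meropenem was injected as a 2-fold series, 62.5 nM-32 µM, at 30 µL/min, with 60 s contact and 240 s dissociation. Sensorgrams were double-referenced and fitted to a 1:1 kinetic model.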

Beta-lactamase OXA-48 [5] = target: T1, Beta-lactamase OXA-48; assay: Binding affinity to native signal deficient and TEV cleavage site containing His-tagged Klebsiella pneumoniae OXA-48 expressed in Escherichia coli assessed as dissociation rate constant by SPR assay
Summary of the method: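 tOXA-48 (E. coli BL21 Star (DE3) pRARE, His tag removed by TEV, cation-exchange polished) amine-coupled to CM5 chip (~5000 RU, from 25 µg/mL in 10 mM MES pH 5.5). Fragments 2-fold series 118-900 µM (or 1.8-900 µM), double-referenced, steady-state fit. Meropenem 62.5 nM-32 µM, 1:1 kinetic fit.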

[6] = target: Beta-lactamase OXA-48 (Klebsiella pneumoniae) (UniProt Q6XEC0); assay: Inhibition of native signal containing Klebsiella pneumoniae OXA-48 at 1.5 uM using nitrocefin substrate pre-incubated for 5 mins before substrate addition
Summary of the method: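 Avibactam dilution series (50 nM–20 µM) was preincubated about 5 min with 100 pM nOXA-48, then started with 25 µM nitrocefin. Buffer was phosphate pH 7.0 with 50 mM NaHCO3 and 0.2 mg/ml BSA, at 25 °C. Competition read-out from initial hydrolysis rates.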

[7] = substrate: O=C(Cc1cccs1)N[C@@H]1C(=O)N2C(C(=O)O)=C(/C=C/c3ccc([N+](=O)[O-])cc3[N+](=O)[O-])CS[C@H]12; assay: Activity of native signal deficient and TEV cleavage site containing His-tagged Klebsiella pneumoniae OXA-48 expressed in Escherichia coli by Michaelis-Menten kinetics assay
Summary of the method: (§1)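 His-tag-removed tOXA-48 from E. coli BL21 Star (DE3) pRARE, purified by HisTrap, TEV cleavage and cation exchange. Hydrolysis of nitrocefin (10-300 µM) was read at 482 nm with 1 nM enzyme. Buffer was 100 mM phosphate pH 7.0, 50 mM NaHCO3, 0.2 mg/ml BSA at 25 °C. Enzyme-started; linear-phase rates were fitted to Michaelis-Menten.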

[8] = substrate: CC1(C)S[C@@H]2[C@H](NC(=O)[C@H](N)c3ccccc3)C(=O)N2[C@H]1C(=O)O; assay: (§2) Activity of native signal containing Klebsiella pneumoniae OXA-48 by Michaelis-Menten kinetics assay
Summary of the method: (§3)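 Steady-state kinetics of nOXA-48 at 25 °C in 100 mM sodium phosphate pH 7.0, 50 mM NaHCO3, 0.2 mg/ml BSA. Substrates were ampicillin, benzylpenicillin, cefepime, CENTA, meropenem, imipenem and nitrocefin, each over its own concentration range, with 100 pM–140 nM enzyme. Reactions were enzyme-started and followed spectrophotometrically. Velocities came from the linear phase, fitted to Michaelis-Menten.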

[9] = substrate: CC1(C)S[C@@H]2[C@H](NC(=O)Cc3ccccc3)C(=O)N2[C@H]1C(=O)O; assay: as §2; summary of the method: as §3
[10] = substrate: C[C@@H](O)[C@H]1C(=O)N2C(C(=O)O)=C(SCCNC=N)C[C@H]12; assay: as §2; summary of the method: as §3
[11] = substrate: O=C(Cc1cccs1)N[C@@H]1C(=O)N2C(C(=O)O)=C(CSc3ccc([N+](=O)[O-])c(C(=O)O)c3)CS[C@H]12; assay: as §2; summary of the method: as §3
[12] = substrate: C[C@@H](O)[C@H]1C(=O)N2C(C(=O)O)=C(S[C@@H]3CN[C@H](C(=O)N(C)C)C3)[C@H](C)[C@H]12; assay: as §2; summary of the method: as §3
[13] = substrate: CO/N=C(\C(=O)N[C@@H]1C(=O)N2C(C(=O)[O-])=C(C[N+]3(C)CCCC3)CS[C@H]12)c1csc(N)n1; assay: as §2; summary of the method: as §3
[14] = substrate: O=C(Cc1cccs1)N[C@@H]1C(=O)N2C(C(=O)O)=C(/C=C/c3ccc([N+](=O)[O-])cc3[N+](=O)[O-])CS[C@H]12; assay: as §2; summary of the method: as §3
[15] = substrate: CC1(C)S[C@@H]2[C@H](NC(=O)[C@H](N)c3ccccc3)C(=O)N2[C@H]1C(=O)O; assay: (§4) Activity of native signal containing Klebsiella pneumoniae OXA-48 assessed as ratio of Kcat to Km by Michaelis-Menten kinetics assay; summary of the method: as §3
[16] = substrate: CC1(C)S[C@@H]2[C@H](NC(=O)Cc3ccccc3)C(=O)N2[C@H]1C(=O)O; assay: as §4; summary of the method: as §3
[17] = substrate: C[C@@H](O)[C@H]1C(=O)N2C(C(=O)O)=C(SCCNC=N)C[C@H]12; assay: as §4; summary of the method: as §3
[18] = substrate: O=C(Cc1cccs1)N[C@@H]1C(=O)N2C(C(=O)O)=C(CSc3ccc([N+](=O)[O-])c(C(=O)O)c3)CS[C@H]12; assay: as §4; summary of the method: as §3
[19] = substrate: C[C@@H](O)[C@H]1C(=O)N2C(C(=O)O)=C(S[C@@H]3CN[C@H](C(=O)N(C)C)C3)[C@H](C)[C@H]12; assay: as §4; summary of the method: as §3
[20] = substrate: CO/N=C(\C(=O)N[C@@H]1C(=O)N2C(C(=O)[O-])=C(C[N+]3(C)CCCC3)CS[C@H]12)c1csc(N)n1; assay: as §4; summary of the method: as §3
[21] = substrate: O=C(Cc1cccs1)N[C@@H]1C(=O)N2C(C(=O)O)=C(/C=C/c3ccc([N+](=O)[O-])cc3[N+](=O)[O-])CS[C@H]12; assay: as §4; summary of the method: as §3
[22] = substrate: O=C(Cc1cccs1)N[C@@H]1C(=O)N2C(C(=O)O)=C(/C=C/c3ccc([N+](=O)[O-])cc3[N+](=O)[O-])CS[C@H]12; assay: Activity of native signal deficient and TEV cleavage site containing His-tagged Klebsiella pneumoniae OXA-48 expressed in Escherichia coli assessed as ratio of Kcat to Km by Michaelis-Menten kinetics assay; summary of the method: as §1

Molecule: O=C(O)c1cccc(-c2cccnc2)c1
IC50 (Beta-lactamase OXA-48 [1]): 240 µM | Kd (Beta-lactamase OXA-48 [2]): 280 µM

Molecule: O=C(O)c1cc(-c2ccncc2)cc(-c2ccncc2)c1
IC50 (Beta-lactamase OXA-48 [1]): 18 µM | inhibition [3]: Active | Kd (Beta-lactamase OXA-48 [2]): 50 µM

Molecule: C[C@@H](O)[C@H]1C(=O)N2C(C(=O)O)=C(S[C@@H]3CN[C@H](C(=O)N(C)C)C3)[C@H](C)[C@H]12 [MEROPENEM]
Ka [4]: 4 ×10⁴ /M/s | koff (Beta-lactamase OXA-48 [5]): 0.3463 s⁻¹ | Kd (Beta-lactamase OXA-48 [2]): 0.85 µM

Molecule: O=C(O)c1cccc(-c2ccccc2)c1
IC50 (Beta-lactamase OXA-48 [1]): 260 µM | Kd (Beta-lactamase OXA-48 [2]): 370 µM

Molecule: c1ccc(-c2ccncc2)cc1
IC50 (Beta-lactamase OXA-48 [1]): > 2000 µM | Kd (Beta-lactamase OXA-48 [2]): > 1000 µM

Molecule: O=C(O)c1ccc2ccncc2c1
IC50 (Beta-lactamase OXA-48 [1]): 2200 µM | Kd (Beta-lactamase OXA-48 [2]): 1180 µM

Molecule: O=C(O)CCCc1c[nH]c2ccccc12
IC50 (Beta-lactamase OXA-48 [1]): 480 µM | Kd (Beta-lactamase OXA-48 [2]): 430 µM

Molecule: O=C(O)c1cccc(-c2ccncc2)c1
IC50 (Beta-lactamase OXA-48 [1]): 250 µM | Kd (Beta-lactamase OXA-48 [2]): 280 µM

Molecule: O=C(O)c1ccc(Oc2ccccc2)cc1
IC50 (Beta-lactamase OXA-48 [1]): 870 µM | Kd (Beta-lactamase OXA-48 [2]): 660 µM

Molecule: O=C(O)CSc1ccnc2cc(Cl)ccc12
IC50 (Beta-lactamase OXA-48 [1]): 220 µM

Molecule: O=C(O)c1ccc2[nH]ccc2c1
IC50 (Beta-lactamase OXA-48 [1]): 1390 µM | Kd (Beta-lactamase OXA-48 [2]): 1380 µM

IC50 (Beta-lactamase OXA-48 [1]): > 2000 µM | Kd (Beta-lactamase OXA-48 [2]): > 1000 µM
Molecule: CC(=O)c1cccc(-c2ccncc2)c1

Molecule: Cc1cc2ccc(C(=O)O)cc2cn1
IC50 (Beta-lactamase OXA-48 [1]): 1020 µM | Kd (Beta-lactamase OXA-48 [2]): 700 µM

IC50 (Beta-lactamase OXA-48 [1]): > 2000 µM | Kd (Beta-lactamase OXA-48 [2]): > 1000 µM
Molecule: O=C(O)c1ccccn1 [2-PICOLINIC ACID]

inhibition [6]: 50%
Molecule: NC(=O)[C@@H]1CC[C@@H]2CN1C(=O)N2OS(=O)(=O)O

Molecule: O=C(O)c1cccc(-c2nccs2)c1
IC50 (Beta-lactamase OXA-48 [1]): 250 µM | Kd (Beta-lactamase OXA-48 [2]): 310 µM

Molecule: O=C(O)c1cccc(C#Cc2ccccc2)c1
IC50 (Beta-lactamase OXA-48 [1]): 480 µM

Molecule: Nc1cccnc1-c1cccc(C(=O)O)c1
IC50 (Beta-lactamase OXA-48 [1]): 180 µM | Kd (Beta-lactamase OXA-48 [2]): 330 µM

B1: Beta-lactamase OXA-48 (Klebsiella pneumoniae), Q6XEC0 (protein)
chain: MRVLALSAVFLVASIIGMPAVAKEWQENKSWNAHFTEHKSQGVVVLWNENKQQGFTNNLKRANQAFLPASTFKIPNSLIALDLGVVKDEHQVFKWDGQTRDIATWNRDHNLITAMKYSVVPVYQEFARQIGEARMSKMLHAFDYGNEDISGNVDSFWLDGGIRISATEQISFLRKLYHNKLHVSERSQRIVKQAMLTEANGDYIIRAKTGYSTRIEPKIGWWVGWVELDDNVWFFAMNMDMPTSDGLGLRQAITKEVLKQEKIIP
Km [7]: 150 µM | kcat [7]: 2300 s⁻¹ | Km [8]: 150 µM | kcat [8]: 560 s⁻¹ | Km [9]: 700 µM | kcat [9]: 8000 s⁻¹ | Km [10]: 7.9 µM | kcat [10]: 4.5 s⁻¹ | Km [11]: 24 µM | kcat [11]: 0.66 s⁻¹ | Km [12]: 1 µM | kcat [12]: 0.098 s⁻¹ | Km [13]: 300 µM | kcat [13]: 9 s⁻¹ | Km [14]: 90 µM | kcat [14]: 1500 s⁻¹ | kcat/Km [15]: 3.7 ×10⁶ /M/s | kcat/Km [16]: 1.1 ×10⁷ /M/s | kcat/Km [17]: 5.7 ×10⁵ /M/s | kcat/Km [18]: 2.8 ×10⁴ /M/s | kcat/Km [19]: 9.8 ×10⁴ /M/s | kcat/Km [20]: 3 ×10⁴ /M/s | kcat/Km [21]: 1.7 ×10⁷ /M/s | kcat/Km [22]: 1.5 ×10⁷ /M/s
